This is an account of results in ChEMBL document CHEMBL1148770, “Conformation-activity relationship of neuropeptide S and some structural mutants: helicity affects their interaction with the receptor” (J Med Chem, 2007).

The target in test [1] is T1, Neuropeptide S receptor (Mus musculus) (UniProt Q8BZP8).
T1 sequence (whole entry): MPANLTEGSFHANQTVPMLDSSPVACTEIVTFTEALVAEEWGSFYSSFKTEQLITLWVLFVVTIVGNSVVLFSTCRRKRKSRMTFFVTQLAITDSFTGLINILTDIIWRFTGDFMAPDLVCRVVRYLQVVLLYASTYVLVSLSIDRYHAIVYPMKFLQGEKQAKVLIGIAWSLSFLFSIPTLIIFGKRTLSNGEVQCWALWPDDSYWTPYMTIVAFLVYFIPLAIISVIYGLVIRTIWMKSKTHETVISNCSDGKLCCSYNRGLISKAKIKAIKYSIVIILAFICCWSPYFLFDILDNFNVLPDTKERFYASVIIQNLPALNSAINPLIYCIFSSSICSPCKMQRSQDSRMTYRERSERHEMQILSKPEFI
Kind of test: Agonist activity at mouse recombinant NPSR expressed in HEK293 cells assessed as calcium mobilization relative to baseline. In kind it is functional, cell-based. The method, boiled down: (§1)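 HEK293 cells stably expressing mouse NPSR, grown in DMEM/10% FBS/2 mM glutamine/hygromycin at 37 °C, 5% CO2. Seeded 50,000 cells/well on poly-D-lysine; next day loaded 30 min at 37 °C with 3 µM Fluo-4 AM, 2.5 mM probenecid, 0.01% pluronic acid. Read in HBSS/20 mM HEPES/probenecid/Brilliant Black at ≈22 °C on FlexStation; peak fluorescence change as % baseline; logistic fit; ≥4 experiments in duplicate.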

For test [2], the target named is T2, Neuropeptide S receptor (Mus musculus, UniProt Q8BZP8).
T2 sequence (Q8BZP8 whole entry): T1 sequence (whole entry)
Kind of test: Agonist activity at mouse recombinant NPSR expressed in HEK293 cells assessed as calcium mobilization. In kind it is functional, cell-based. The method, boiled down:
as §1
For orientation: Calcium assays in cells follow changes in intracellular calcium, usually with a dye or a luminescent sensor.

Square brackets hold non-standard residues; d marks the D form. Peptide text beside a SMILES is read from it. Aib = CC(C)(N)C(=O)O

As to `CSCC[C@H](NC(=O)[C@H](C)NC(=O)[C@@H](NC(=O)CNC(=O)[C@@H](NC(=O)CNC(=O)[C@H](CC(N)=O)NC(=O)[C@H](CCCNC(=N)N)NC(=O)[C@H](Cc1ccccc1)NC(=O)[C@@H](N)CO)C(C)C)[C@@H](C)O)C(=O)N[C@@H](CCCCN)C(=O)N[C@@H](CCCCN)C(=O)N[C@H](C(=O)N[C@@H](CO)C(=O)N[C@@H](Cc1ccccc1)C(=O)N[C@@H](CCC(N)=O)C(=O)N[C@@H](CCCNC(=N)N)C(=O)N[C@@H](C)C(=O)N[C@@H](CCCCN)C(=O)N[C@@H](CO)C(=O)O)[C@@H](C)O`, in test [1], the Emax – broadly, the size of the effect at its maximum, as opposed to the concentration needed – amounted to 164%. Besides, in test [2], the EC50 (commonly the concentration giving half of the maximal effect) was 23.4 nM.

As for `CSCC[C@H](NC(=O)CNC(=O)[C@@H](NC(=O)CNC(=O)[C@@H](NC(=O)CNC(=O)[C@H](CC(N)=O)NC(=O)[C@H](CCCNC(=N)N)NC(=O)[C@H](Cc1ccccc1)NC(=O)[C@H](C)N)C(C)C)[C@@H](C)O)C(=O)N[C@@H](CCCCN)C(=O)N[C@@H](CCCCN)C(=O)N[C@H](C(=O)N[C@@H](CO)C(=O)N[C@@H](Cc1ccccc1)C(=O)N[C@@H](CCC(N)=O)C(=O)N[C@@H](CCCNC(=N)N)C(=O)N[C@@H](C)C(=O)N[C@@H](CCCCN)C(=O)N[C@@H](CO)C(=O)O)[C@@H](C)O` (H-AFRNGVGTGMKKTSFQRAKS-OH), the maximal effect (Emax) in test [1] stood at 182%. In addition, the EC50 in test [2] was 26.3 nM.

For `CSCC[C@H](NC(=O)CNC(=O)[C@@H](NC(=O)CNC(=O)[C@@H](NC(=O)[C@H](C)NC(=O)[C@H](CC(N)=O)NC(=O)[C@H](CCCNC(=N)N)NC(=O)[C@H](Cc1ccccc1)NC(=O)[C@@H](N)CO)C(C)C)[C@@H](C)O)C(=O)N[C@@H](CCCCN)C(=O)N[C@@H](CCCCN)C(=O)N[C@H](C(=O)N[C@@H](CO)C(=O)N[C@@H](Cc1ccccc1)C(=O)N[C@@H](CCC(N)=O)C(=O)N[C@@H](CCCNC(=N)N)C(=O)N[C@@H](C)C(=O)N[C@@H](CCCCN)C(=O)N[C@@H](CO)C(=O)O)[C@@H](C)O` (H-SFRNAVGTGMKKTSFQRAKS-OH), the Emax in test [1] stood at 178%. Further, the EC50 in test [2] was 24.5 nM.

Regarding `CSCC[C@H](NC(=O)[C@H](C)NC(=O)[C@@H](NC(=O)CNC(=O)[C@@H](NC(=O)CNC(=O)[C@H](CC(N)=O)NC(=O)[C@H](CCCNC(=N)N)NC(=O)[C@H](Cc1ccccc1)NC(=O)[C@@H](N)CO)C(C)C)[C@@H](C)O)C(=O)N[C@@H](CCCCN)C(=O)N[C@@H](CCCCN)C(=O)N[C@@H](C)C(=O)N[C@@H](CO)C(=O)N[C@@H](Cc1ccccc1)C(=O)N[C@@H](CCC(N)=O)C(=O)N[C@@H](CCCNC(=N)N)C(=O)N[C@@H](C)C(=O)N[C@@H](CCCCN)C(=O)N[C@@H](CO)C(=O)O` (H-SFRNGVGTAMKKASFQRAKS-OH), in test [1], the Emax was 191%. The EC50 in test [2] was 15.1 nM.

As for `CSCC[C@H](NC(=O)CNC(=O)[C@@H](NC(=O)CNC(=O)[C@@H](NC(=O)CNC(=O)[C@H](CC(N)=O)NC(=O)[C@H](CCCNC(=N)N)NC(=O)[C@H](Cc1ccccc1)NC(=O)[C@@H](N)CO)C(C)C)[C@@H](C)O)C(=O)N[C@@H](CCCCN)C(=O)N[C@@H](CCCCN)C(=O)N[C@@H](C)C(=O)N[C@@H](CO)C(=O)N[C@@H](Cc1ccccc1)C(=O)N[C@@H](CCC(N)=O)C(=O)N[C@@H](CCCNC(=N)N)C(=O)N[C@@H](C)C(=O)N[C@@H](CCCCN)C(=O)N[C@@H](CO)C(=O)O` (H-SFRNGVGTGMKKASFQRAKS-OH), the Emax in test [1] is 172%. Also, the EC50 in test [2] is 19.1 nM.

For the compound `CSCC[C@H](NC(=O)C(C)(C)NC(=O)[C@@H](NC(=O)CNC(=O)[C@@H](NC(=O)CNC(=O)[C@H](CC(N)=O)NC(=O)[C@H](CCCNC(=N)N)NC(=O)[C@H](Cc1ccccc1)NC(=O)[C@@H](N)CO)C(C)C)[C@@H](C)O)C(=O)N[C@@H](CCCCN)C(=O)N[C@@H](CCCCN)C(=O)N[C@H](C(=O)N[C@@H](CO)C(=O)N[C@@H](Cc1ccccc1)C(=O)N[C@@H](CCC(N)=O)C(=O)N[C@@H](CCCNC(=N)N)C(=O)N[C@@H](C)C(=O)N[C@@H](CCCCN)C(=O)N[C@@H](CO)C(=O)O)[C@@H](C)O` (H-SFRNGVGT[Aib]MKKTSFQRAKS-OH), in test [1], the Emax was 190%. Besides, the EC50 in test [2] is 10.2 nM.
